Most compounds without a hit are left out; they make up all but 3.3% or so of the library.
TCR-CD3 inh: blocks the human TCR-CD3 interaction. inhibition, % at 9.4 µM. actives 0.37% (n = 360,000). TAMRA-labeled TCR probe fluorescence, biochemical; in the data active means inhibition above about 19%;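 further: recombinant mutant TCR 2C K166C tagged with TAMRA read by polarization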
PRMT1 inh: inhibitors of human PRMT1 | recombinant PRMT1, activity-based probe fluorescence polarization | inhibition, % at 2.79 µM | AID 652257 | actives 1.3% (n = 370,000) | Q99873;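 active means inhibition above about 21% made by adding two undisclosed values, limit read from the data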
rCAG RNA binder: molecules binding r(CAG) RNA repeats. r(CAG) RNA repeat, TO-PRO-1 dye displacement fluorescence. AID 651821. inhibition, % at 3 µM. actives 1.3% (n = 370,000);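 active means inhibition above the plate cutoff, the mean of all test compounds on that plate plus 3 SD, cut at about 35% in these data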;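 further: higher means more dye released from RNA so lower well fluorescence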
SIAE primary: blocks human sialic acid acetylesterase | SIAE FP-Rh probe binding, fluorescence polarization | inhibition, % at 9.66 µM | actives 0.69% (n = 370,000) | AID 1053197;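 active means inhibition above a cutoff: mean of compounds within the control limits plus 3 SD of those, cut at about 17% in these data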
Target sequence (Q9HAT2 whole entry, looked up): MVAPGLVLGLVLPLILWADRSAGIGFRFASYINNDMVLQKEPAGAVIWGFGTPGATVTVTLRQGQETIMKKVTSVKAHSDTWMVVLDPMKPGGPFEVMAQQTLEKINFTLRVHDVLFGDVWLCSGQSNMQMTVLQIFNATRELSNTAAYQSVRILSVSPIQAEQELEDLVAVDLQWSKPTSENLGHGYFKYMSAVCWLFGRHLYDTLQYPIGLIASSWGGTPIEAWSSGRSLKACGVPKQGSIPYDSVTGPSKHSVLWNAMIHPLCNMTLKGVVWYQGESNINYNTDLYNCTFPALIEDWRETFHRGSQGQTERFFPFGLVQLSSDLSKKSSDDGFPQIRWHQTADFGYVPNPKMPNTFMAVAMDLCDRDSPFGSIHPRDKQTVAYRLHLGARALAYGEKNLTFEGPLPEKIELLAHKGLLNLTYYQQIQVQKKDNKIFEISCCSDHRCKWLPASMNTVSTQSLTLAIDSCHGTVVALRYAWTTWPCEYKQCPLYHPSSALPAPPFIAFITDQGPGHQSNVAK
mABHD4 FP: ABHD4 (mouse) inhibition, primary FP screen. actives 0.54% (n = 370,000). purified mABHD4, FP-Rh probe fluorescence polarization. inhibition, % at 8.92 µM. Q8VD66;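 active means inhibition exceeding the mean over every tested compound plus 3 SD, cut at about 30% in these data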
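Test system: mABHD4 protein | Buffer or medium: HEPES pH 7.0 buffer, 150 mM NaCl, 0.01% Pluronic F-127 | Probe or stimulus: FP-Rh fluorescent activity-based probe, added after compound pre-incubation | Timing: Pre-incubation 45 min, probe exposure 60 min, at 25 °C | Technique: Fluorescence polarization, excitation 525 nm, emission 598 nm, BODIPY TMR filters | Repeats: Single well per compound (singlicate)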
rCAG bind conf: r(CAG) RNA repeat binding, confirmation. actives 70% (n = 4,300). shares compounds with rCAG RNA binder. inhibition, % at 3 µM. TO-PRO-1 dye displacement fluorescence. AID 652065;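 active means inhibition above a per-plate cutoff, the mean inhibition of sample wells plus 3 SD, cut at about 35% in these data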;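 further: loss of TO-PRO-1 fluorescence as compound displaces dye from 1x1 AA loop RNA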
dCAG dye counter: disrupts DNA CAG TO-PRO-1 complex, flagging rCAG hits. inhibition, % at 3 µM. AID 652068. actives 94% (n = 4,300). shares compounds with rCAG RNA binder. d(CAG) DNA oligo TO-PRO-1 dye displacement, fluorescence;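 active means inhibition above its plate's cutoff, the mean test-well inhibition plus 3 SD, cut at about 4.8% in these data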;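 further: hits displace the dye from DNA and so lower well fluorescence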
dCAG dye DR: counter-screen for rCAG binders: inhibitors of DNA CAG TO-PRO-1 complex; actives 20% (n = 250); DNA CAG/GTC duplex TO-PRO-1 dye displacement fluorescence; IC50, µM; AID 686960; shares compounds with rCAG RNA binder; in the data active means IC50 below about 10 µM
Large screens that a line does not name were inactive (follow-up assays come after a bar, where shown).

CCOc1ccc(Oc2c(Cl)c(Br)nn(Cc3cccc4ccccc34)c2=O)cc1	none (no result: TCR-CD3 inh)
CCCCNC(=O)c1onc(CSc2cc(C)cc(C)c2)c1C(=O)O	rCAG RNA binder 35.3 | rCAG bind conf inactive | dCAG dye counter 4.4
O=C(Nc1nc2ccc(SC(F)F)cc2s1)c1ccc(NS(=O)(=O)c2ccc(F)c(F)c2)cc1	rCAG RNA binder 62.4 | rCAG bind conf 83.5 | dCAG dye counter 65.9
CC(C)C(C#CC1CC1)N(Cc1ccc2c(c1)OCO2)C(N)=NC(=O)/C=C/c1ccccc1 (stereo unspecified)	none (no result: TCR-CD3 inh)
CS(=O)(=O)c1ccc2nc(NC(=O)c3ccc(NS(=O)(=O)c4ccc(F)c(F)c4)cc3)sc2c1	rCAG RNA binder 35.8 | rCAG bind conf 66.5 | dCAG dye counter 26.6
COC(=O)C(C)N1C(=O)S/C(=C\c2ccc(-c3ccc(C(=O)O)cc3C)o2)C1=O (stereo unspecified)	rCAG RNA binder 43.9 | rCAG bind conf inactive | dCAG dye counter 7.8
Cc1sc2nc(CN3CCOCC3)nc(N3CCC(C(N)=O)CC3)c2c1C	none
Cc1[nH]nc2c1C(c1ccc(O)cc1)C1=C(CC(C)(C)CC1=O)N2 (stereo unspecified)	none
CC(=O)c1ccc(-n2c(-c3cc(-c4ccco4)[nH]n3)n[nH]c2=S)cc1	none
C=CCn1c(SCc2c(Cl)cccc2Cl)nnc1-c1cccc(C)c1	none (no result: TCR-CD3 inh)
O=C(NC1CCCCN(Cc2ccc(OC(F)(F)F)cc2)C1=O)c1cccc(F)c1 (stereo unspecified)	none (no result: TCR-CD3 inh)
Cc1c(/C=C2\SC(=Nc3cccc(C(=O)O)c3)NC2=O)c2ccccc2n1C	rCAG RNA binder 45 | rCAG bind conf 40 | dCAG dye counter 15
COc1cc(NC(=O)C2CCN(S(=O)(=O)c3ccc4[nH]c(=O)oc4c3)CC2)cc(OC)c1	rCAG RNA binder 35.7 | rCAG bind conf inactive | dCAG dye counter 9.2
CC(C)(C)C(=O)N1CCN(c2nc3ccc(Br)cc3s2)CC1	none
N#CCC[C@H]1CC[C@]2(CCCN(C(=O)C3CCCCC3)C2)O1	none (no result: TCR-CD3 inh)
Cc1ccc(S(=O)(=O)Nc2cc(C(=O)Nc3cc(C)cc(C)c3)ccc2Cl)cc1	rCAG RNA binder 36 | rCAG bind conf 42 | dCAG dye counter 9.8
Cc1ccc(NC(=S)NNC(=O)c2ccc(N3CCOCC3)c([N+](=O)[O-])c2)cc1C	rCAG RNA binder 58 | rCAG bind conf 61 | dCAG dye counter 26
O=C(Nc1cccc(C(=O)O)c1)/C(=C/c1ccc2c(c1)OCO2)NC(=O)c1cccc(Br)c1	rCAG RNA binder 42.1 | rCAG bind conf inactive | dCAG dye counter 6.1
O=C(Nc1cccc(C(=O)O)c1)/C(=C/c1cccc([N+](=O)[O-])c1)NC(=O)c1cccc(Br)c1	rCAG RNA binder 46.8 | rCAG bind conf inactive | dCAG dye counter 4.8
CC(=O)N1c2ccccc2Oc2cc3ccccc3cc21	none
Cc1ccccc1NC(=O)Cn1nnc(-c2ccncc2)n1	none (no result: TCR-CD3 inh)
Cc1ccc(C(=O)Nc2ccccc2C(=O)O)cc1S(=O)(=O)Nc1ccc(Br)cc1	rCAG RNA binder 83 | rCAG bind conf 86 | dCAG dye counter 56
OC(c1ccccc1)C1(c2ccccc2)CCN(Cc2ccccc2)CC1 (stereo unspecified)	none
COC(=O)c1cc(NS(=O)(=O)c2ccc(N3CCOCC3)c([N+](=O)[O-])c2)cc(C(=O)OC)c1	rCAG RNA binder 51 | rCAG bind conf 40 | dCAG dye counter 11
CCCCN1C(=O)C(=O)N(CC(=O)Nc2cc(Cl)ccc2OC)C1=O	none
O=C(NCC(c1ccco1)N1CCCCC1)c1ccc(S(=O)(=O)Nc2ccccc2Cl)cc1 (stereo unspecified)	rCAG RNA binder 43.1 | rCAG bind conf 38.8 | dCAG dye counter 8.8
O=C(Nc1ccc(S(=O)(=O)Nc2nccs2)cc1)/C(=C/c1ccccc1Cl)NC(=O)c1ccccc1	rCAG RNA binder 78 | rCAG bind conf 68 | dCAG dye counter 35
Cc1ccc(C2=CCN(C)C(=O)N2c2ccc([N+](=O)[O-])cc2)cc1	none (no result: TCR-CD3 inh)
Clc1ccc(-c2nc3ccccn3c2CN2CCCCC2)cc1	none
CC(C)(C)c1ccc(N/N=C(\C#N)S(=O)(=O)C(C)(C)C)cc1	rCAG RNA binder 36 | rCAG bind conf 50 | dCAG dye counter 19
COc1ccc(CC(=O)N2CCC(n3nccc3NC(=O)C3CC3)CC2)cc1	none
O=C(NNC(=O)C1CC1)c1cc(Br)c(Br)s1	rCAG RNA binder 35.5 | rCAG bind conf 37.0 | dCAG dye counter 12.7
CCOC(=O)C1=C(C)OC(N)=C(C#N)C1c1cc(Cl)c(OCC(N)=O)c(OC)c1 (stereo unspecified)	none
NC(c1csc(NC(=O)Nc2cccc(Cl)c2)n1)C1CCCCC1 (stereo unspecified)	rCAG RNA binder 47.1 | rCAG bind conf inactive | dCAG dye counter 5.9
CC1CCc2c(sc3nc(CN4CCOCC4)nc(NS(=O)(=O)c4cccc([N+](=O)[O-])c4)c23)C1 (stereo unspecified)	rCAG RNA binder 62 | rCAG bind conf 71 | dCAG dye counter 28 | dCAG dye DR inactive
Cc1nc(SCC(=O)N(C)c2ccccc2)[nH]c(=O)c1C	none (no result: TCR-CD3 inh, rCAG RNA binder)
COc1ccccc1CN[C@@H]1CC[C@@]23CCCN2C(=O)CCC[C@H]3C1	none (no result: TCR-CD3 inh, rCAG RNA binder)
O=C1c2ccccc2C(=O)N1c1ncc(Cc2ccc(Cl)cc2)s1	rCAG RNA binder 42.2 | rCAG bind conf inactive | dCAG dye counter inactive
COc1ccc(OC)c(S(=O)(=O)N2CCN(CC(O)CN3CCOCC3)CC2)c1 (stereo unspecified)	none
O=C1C2C3C=CC(C3)C2C(=O)N1c1ccccc1 (stereo unspecified)	none
O=C(/C=C/c1ccccc1)Nc1cccc(S(=O)(=O)Nc2ccccc2F)c1	rCAG RNA binder 37.8 | rCAG bind conf 39.6 | dCAG dye counter 12.9
CS(=O)(=O)c1ccc2nc(NC(=O)c3cccc(NS(=O)(=O)c4ccc(F)c(F)c4)c3)sc2c1	rCAG RNA binder 59.3 | rCAG bind conf 60.5 | dCAG dye counter 24.6
O=[N+]([O-])c1ccc(NN=Cc2cccc([N+](=O)[O-])c2)cc1	none
CCC[C@H]1[C@@H](NC(=O)C2CCCCC2)CC[C@@]23CCCN2C(=O)CCC[C@@H]13	none (no result: TCR-CD3 inh, rCAG RNA binder)
COc1cc(NS(=O)(=O)c2ccc(NC(=O)/C(=C/c3ccccc3Cl)NC(=O)c3ccccc3)cc2)nc(OC)n1	rCAG RNA binder 74 | rCAG bind conf 79 | dCAG dye counter 34 | dCAG dye DR 9.8
